From PubChem BioAssay
Most compounds without a hit are left out; they make up all but 1.3% or so of the library.
SIRT5 block = inhibitors of human sirtuin-5 desuccinylase; actives 1.1% (n = 330,000); Purified SirT5, succinyl-peptide AMC, trypsin-coupled fluorescence; Q9NXA8; inhibition, % at 15 µM; in the data active means inhibition above about 15%
AF4-AF9 inh = blocks AF4 peptide binding to human AF9 | AID 651704 | inhibition, % at 10 µM | actives 0.47% (n = 350,000) | P42568 | AlphaScreen, biotin-AF4 peptide binding to FLAG-AF9;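 active means every replicate reaching a set inhibition limit, whatever the replicate mean, cut at about 25% in these data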;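 further: 0% = plate neutral control median and 100% = total signal loss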
PDI inh = blocks human protein disulfide isomerase activity; inhibition, % at 10 µM; actives 0.052% (n = 350,000); P07237; PDI insulin aggregation turbidity, A650, 90 min;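 active means mean inhibition across replicates of 30% or more, whatever share of single replicates reach that level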
FN deposit inh = fibronectin deposition inhibition. AH1F fibroblasts, Alexa488-fibronectin deposition fluorescence, overnight. inhibition, % at 12.6 µM. actives 0.086% (n = 350,000);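 active means mean inhibition across replicates of 30% or more, regardless of how many single replicates reach that level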;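 further: positive control wells lacked labelled fibronectin entirely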
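Measured by – fluorescence 485/525 nm · System – AH1F fibroblast monolayer, labelled fibronectin deposition · Amount – 10000 cells per well · Buffer or medium – serum-reduced DMEM (2% serum) · Doses – single dose, pinned · Also added – fluorescent fibronectin at 24 nM final · Schedule – 1 h cell attachment, overnight exposure to compound and label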
ERp5 inh = ERp5 (human) disulfide isomerase inhibition; ERp5 insulin aggregation, absorbance 650 nm, 90 min; AID 651711; inhibition, % at 9.99 µM; actives 0.05% (n = 350,000); Q15084;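 active means mean replicate inhibition above about 25%, with every replicate also reaching it, limit read from the data, passing the limit was not always enough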
Target sequence (Q15084 whole entry, looked up): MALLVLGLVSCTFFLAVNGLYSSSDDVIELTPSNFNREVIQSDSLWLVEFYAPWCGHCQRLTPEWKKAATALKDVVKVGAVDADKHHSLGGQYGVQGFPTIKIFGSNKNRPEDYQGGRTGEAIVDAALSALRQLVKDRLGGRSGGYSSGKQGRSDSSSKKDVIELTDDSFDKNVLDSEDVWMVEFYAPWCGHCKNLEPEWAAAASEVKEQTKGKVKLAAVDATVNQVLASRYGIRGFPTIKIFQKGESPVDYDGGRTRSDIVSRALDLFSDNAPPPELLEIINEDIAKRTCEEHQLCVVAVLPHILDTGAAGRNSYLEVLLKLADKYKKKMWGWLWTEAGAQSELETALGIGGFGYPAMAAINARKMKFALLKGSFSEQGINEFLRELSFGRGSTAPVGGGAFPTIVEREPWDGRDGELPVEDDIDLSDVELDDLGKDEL
* = called active by the depositor; . = not tested or not shown.

SMILES	SIRT5 block	AF4-AF9 inh	PDI inh	FN deposit inh	ERp5 inh
O=C(OCc1nc2scc(-c3ccccc3)c2c(=O)[nH]1)c1cc([N+](=O)[O-])ccc1Cl	-1.6	-11.0	-3.5	-0.5	2.5
COc1cccc(-c2cnc3c(c2)C(=O)N([C@@H](C)CO)C[C@@H](C)[C@H](CN(C)C(C)=O)O3)c1	4.7	-0.7	.	-2.3	3.1
CCC(=O)NC[C@H]1[C@@H](c2ccccc2)[C@H](CO)N1C(=O)C1CCC1	20.2*	-1.7	.	.	-2.9
Fc1ccccc1C1c2[nH]c3ccccc3c2CCN1Cc1cccn1-c1ncccn1 (stereo unspecified)	-3.9	26.7*	4.3	2.0	-0.2
COc1ccc(C(=O)NCC(=O)NCC2(N(C)C)CCCCC2)cc1OC	.	.	-1.3	11.7	.
CNc1nc(NCc2ccccc2)c2sccc2n1	19.5*	-4.3	-3.7	13.0	-10.1
C[C@@H]1CN([C@@H](C)CO)C(=O)c2cccc(NC(=O)Nc3ccc(C(F)(F)F)cc3)c2O[C@@H]1CN(C)Cc1ccc(-c2ccccc2)cc1	2.2	-2.7	.	.	5.9
C[C@@H]1CCCCO[C@H](CN(C)Cc2ccc(C(F)(F)F)cc2)[C@@H](C)CN([C@H](C)CO)C(=O)c2cc(NC(=O)CCCN(C)C)ccc2O1	-3.5	4.5	.	.	-0.4
C[C@H]1CN([C@@H](C)CO)C(=O)c2ccccc2-c2ccccc2CO[C@@H]1CN(C)Cc1ccc(C(F)(F)F)cc1	16.3*	4.3	.	-5.1	7.1
C[C@H](CO)N1C[C@H](C)[C@H](CN(C)S(=O)(=O)c2ccc(C(F)(F)F)cc2)OCc2ccccc2-c2ccccc2C1=O	8.2	0.7	.	-9.3	8.0
Cc1ccccc1S(=O)(=O)N1CCCCN2[C@H](CO)[C@@H](c3ccc(-c4ccccc4)cc3)[C@@H]2C1	18.7*	-4.2	.	.	-8.8
C[C@@H]1CCCCO[C@H](CN(C)Cc2ccc(C(F)(F)F)cc2)[C@@H](C)CN([C@H](C)CO)C(=O)c2cc(NS(=O)(=O)c3ccc(F)cc3)ccc2O1	1.6	-1.4	.	2.4	1.2
O=C(NCC1CC1)C1(C(F)(F)F)C/C(=C\Cc2ccccc2)CCCO1 (stereo unspecified)	-3.6	0.6	5.5	-29.1	-0.9
CCCNC(=O)N1CC2(CN(Cc3ccncc3)C2)c2c(n(C)c3cc(OC)ccc23)[C@H]1CO	-2.0	-2.6	.	.	-0.1
C[C@@H]1CN([C@@H](C)CO)C(=O)Cc2cc(N(C)C)ccc2O[C@@H]1CN(C)Cc1ccc(Cl)c(Cl)c1	0.4	43.3*	.	.	-0.9
Cn1cc([N+](=O)[O-])c(C(=O)Nc2ccc(-c3nc4ccccc4[nH]3)cc2)n1	-8.5	-5.9	1.8	9.8	-1.8
Cc1ccc(/C=C2\SC(=S)N(CCC(=O)NNC(=O)c3ccc(O)cc3)C2=O)cc1	-2.7	-0.1	0.4	4.7	-7.9
C[C@H](CO)N1C[C@H](C)[C@@H](CN(C)Cc2ccc(Cl)c(Cl)c2)OCCCC[C@H](C)Oc2ccc(N(C)C)cc2C1=O	-1.5	42.7*	.	.	5.2
CCOC(=O)CNC(=O)C12CC3CC(CC(C3)C1)C2	15.8*	-1.2	-3.0	0.5	-12.3
C[C@H]1CCCCO[C@H](CN(C)Cc2ccc(Cl)c(Cl)c2)[C@@H](C)CN([C@@H](C)CO)C(=O)c2cc(NC(=O)CCC(F)(F)F)ccc2O1	15.2*	-8.5	.	.	1.0
C[C@@H]1CN([C@@H](C)CO)C(=O)c2cc(NC(=O)Nc3ccc(C(F)(F)F)cc3)ccc2O[C@@H]1CN(C)C(=O)Nc1ccc2c(c1)OCO2	15.1*	2.4	.	.	-3.9
O=C(C[C@H]1C[C@@H]2c3cc(NC(=O)Nc4ccc(C(F)(F)F)cc4)ccc3O[C@@H]2[C@@H](CO)O1)NCc1ccc2c(c1)OCO2	24.8*	4.4	.	-23.4	-2.1
Cc1nn(Cc2ccc(C(=O)O)o2)c(C)c1[N+](=O)[O-]	-2.8	-1.6	-2.9	6.9	-1.8
O=c1[nH]c(=S)[nH]c2c1C(c1ccc(Br)cc1)c1c([nH]c(=S)[nH]c1=O)O2	67.1*	-5.4	8.6	5.5	22.7
COc1ccc(S(=O)(=O)N(C)C[C@@H]2OCCCC[C@@H](C)Oc3ccc(NS(=O)(=O)c4ccc(F)cc4)cc3C(=O)N([C@@H](C)CO)C[C@@H]2C)cc1	20.0*	-0.1	.	-2.0	-0.4
O=C(CCN1CCCCC1)N[C@H]1CC[C@@H](CCn2cc(-c3ccc(F)cc3)nn2)O[C@H]1CO	22.6*	3.3	.	.	-0.4
Cc1ccc(S(=O)(=O)Nc2ccc3c(c2)C(=O)N([C@H](C)CO)C[C@H](C)[C@@H](CN(C)Cc2ccccc2)O3)cc1	-1.2	0.6	9.3	-1.8	3.7
CCN(CC)CCCN(Cc1cc2ccc(C)c(C)c2[nH]c1=O)C(=O)NC1CCCCC1	.	.	-3.7	-3.7	.
